{
  "source": "ChEMBL document CHEMBL2169769",
  "about": "“Synthesis and biological characterization of protease-activated prodrugs of doxazolidine” (J Med Chem, 2012)",
  "key": {"MCF7 [1]": {"test_system": "MCF7", "assay": "Cytotoxicity against human MCF7 cells incubated for 24 hrs measured after 5 days in presence of complete protease inhibitor cocktail", "format": "functional, cell-based", "outline": "(§1)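 Cells seeded 1000/well, adhered overnight, then serum-free medium with or without plasmin, trypsin, cathepsin B or papain (0.2 U/well), aprotinin (5 µM) or protease inhibitor cocktail (1X). Prodrug 2000–1 nM final, 24 h; then complete medium up to 5 days or control 80% confluence. Formalin fixed, crystal violet, A582; % of control fit to variable-slope sigmoid for IC50.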"}, "MCF7 [2]": {"test_system": "MCF7", "assay": "Cytotoxicity against human MCF7 cells incubated for 24 hrs measured after 5 days", "format": "functional, cell-based", "outline": "as §1"}, "[3]": {"assay": "Prodrug conversion assessed as release dozax at 50 uM at pH 7.4 in PBS buffer in absence of human plasmin after 24 hrs by RP-HPLC", "format": "ADME", "conditions": "pH 7.4, 24 h; call rule not given here", "outline": "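Enzyme-free control: 50 µM prodrug in PBS at 37 °C over 24 h, RP-HPLC monitoring dox at 480 nm.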"}, "MCF7 [4]": {"test_system": "MCF7", "assay": "Cytotoxicity against human MCF7 cells incubated for 24 hrs measured after 5 days in presence of 0.2 U plasmin", "format": "functional, cell-based", "outline": "as §1"}, "MIA PaCa-2 [5]": {"test_system": "MIA PaCa-2", "assay": "Cytotoxicity against human MIAPaCa2 cells incubated for 24 hrs measured after 5 days in presence of 0.2 U papain", "format": "functional, cell-based", "outline": "as §1"}, "MIA PaCa-2 [6]": {"test_system": "MIA PaCa-2", "assay": "Drug uptake in human MIAPaCa2 cells increase in compound uptake-induced anthracycline fluorescence in absence of plasmin at 0.5 uM up to 5 hrs by flow cytometry relative to untreated control", "format": "ADME, cell-based", "conditions": "mia paca-2, 5 h", "outline": "(§2)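 MCF-7 or MiaPaCa-2 plated 250,000/well, adhered overnight, switched to serum-free medium with 0.5 µM prodrug alone or plus 0.2 U human plasmin (final) for up to 5 h. Trypsinised cells read by flow cytometry (FL3) for anthracycline fluorescence; mean values expressed as fold over untreated cells.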"}, "MIA PaCa-2 [7]": {"test_system": "MIA PaCa-2", "assay": "Cytotoxicity against human MIAPaCa2 cells incubated for 24 hrs measured after 5 days in presence of 5 uM aprotinin", "format": "functional, cell-based", "outline": "as §1"}, "MCF7 [8]": {"test_system": "MCF7", "assay": "Drug uptake in human MCF7 cells increase in compound uptake-induced anthracycline fluorescence in presence of plasmin at 0.5 uM after 4 to 5 hrs by flow cytometry relative to untreated control", "format": "ADME, cell-based", "conditions": "mcf7, 0.5 µM", "outline": "as §2"}, "MIA PaCa-2 [9]": {"test_system": "MIA PaCa-2", "assay": "Drug uptake in human MIAPaCa2 cells increase in compound uptake-induced anthracycline fluorescence in presence of plasmin at 0.5 uM after 4 to 5 hrs by flow cytometry relative to untreated control", "format": "ADME, cell-based", "conditions": "mia paca-2, 0.5 µM", "outline": "as §2"}, "[10]": {"assay": "Prodrug conversion assessed as release dozax at 50 uM at pH 7.4 in PBS buffer in presence of human plasmin after 2 hrs by RP-HPLC", "format": "ADME", "conditions": "pH 7.4, 2 h", "outline": "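50 µM prodrug with 1.2 µg/mL human plasmin in PBS pH 7.4 at 37 °C. Samples taken over time, ethanol-quenched, analysed by RP-HPLC at 480 nm for prodrug and dox; repeated runs fit to single-exponential association model.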"}, "[11]": {"molecular_target": "Cathepsin B (Homo sapiens) (UniProt P07858)", "assay": "Activity of human cathepsin B assessed as compound hydrolysis measuring enzyme specific activity at 50 uM at pH 6.5 in PBS buffer containing 10 mM N-acetylcysteine by RP-HPLC", "outline": "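Specific activity from hydrolysis time courses at 37 °C with 50 µM substrate. Plasmin in PBS pH 7.4; cathepsin B diluted two-fold in PBS-NAC, reacted in PBS-NAC (10 mM N-acetylcysteine) pH 6.5. Ethanol-quenched aliquots, protein precipitated at −20 °C, RP-HPLC at 480 nm tracking dox release. Linear least-squares slope used; 1 U = 1 µM substrate hydrolysed per min.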"}, "[12]": {"molecular_target": "Cathepsin B (Homo sapiens) (UniProt P07858)", "assay": "Activity of human cathepsin B assessed as enzyme catalytic efficiency for compound hydrolysis at 50 uM at pH 6.5 in PBS buffer containing 10 mM N-acetylcysteine by RP-HPLC", "outline": "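Michaelis-Menten kinetics, substrate 10–400 µM at 37 °C. Plasmin: 0.2 U, PBS pH 7.4, 4 min. Cathepsin B: 0.08 U, PBS-NAC pH 6.5, 20 min. Quenched with equal volume ethanol, −20 °C ≥2 h, centrifuged, supernatant RP-HPLC at 480 nm. Rates (µM/min) fit by non-linear least squares; triplicates.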"}, "MIA PaCa-2 [13]": {"test_system": "MIA PaCa-2", "assay": "Cytotoxicity against human MIAPaCa2 cells incubated for 24 hrs measured after 5 days in presence of 0.2 U cathepsin B", "format": "functional, cell-based", "outline": "as §1"}, "Papain (Carica papaya)": {"molecular_target": "T1, Papain (Carica papaya) (UniProt P00784)", "T1 sequence (whole entry)": "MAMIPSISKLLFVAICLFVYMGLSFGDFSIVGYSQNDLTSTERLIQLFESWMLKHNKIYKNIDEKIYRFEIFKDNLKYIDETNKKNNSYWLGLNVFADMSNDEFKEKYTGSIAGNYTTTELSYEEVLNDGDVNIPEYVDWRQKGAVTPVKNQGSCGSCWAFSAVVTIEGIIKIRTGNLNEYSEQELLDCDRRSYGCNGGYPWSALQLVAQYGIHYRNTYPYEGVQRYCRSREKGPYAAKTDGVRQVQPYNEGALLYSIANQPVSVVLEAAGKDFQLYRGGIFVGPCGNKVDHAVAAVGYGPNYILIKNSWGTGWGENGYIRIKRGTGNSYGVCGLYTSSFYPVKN", "assay": "Activity of papaya papain assessed as compound hydrolysis measuring enzyme specific activity at 50 uM at pH 6.5 in PBS buffer containing 10 mM N-acetylcysteine by RP-HPLC", "outline": "(§3)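 50 µM prodrug incubated at 37 °C with enzyme: trypsin in PBS; papain diluted two-fold in PBS-NAC (PBS + 10 mM N-acetylcysteine), reacted in PBS-NAC pH 6.5. Aliquots quenched in equal volume ethanol, −20 °C ≥2 h, centrifuged; supernatant RP-HPLC at 480 nm for substrate loss and dox gain. Slope of linear fit gives activity; 1 U = 1 µM prodrug hydrolysed per min.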"}, "BXPC-3": {"test_system": "BXPC-3", "assay": "Cytotoxicity against human BxPC3 cells incubated for 24 hrs measured after 5 days in presence of 0.2 U human plasmin", "format": "functional, cell-based", "outline": "as §1"}, "MCF7 [14]": {"test_system": "MCF7", "assay": "Cytotoxicity against human MCF7 cells incubated for 24 hrs measured after 5 days in presence of 5 uM aprotinin", "format": "functional, cell-based", "outline": "as §1"}, "MCF7 [15]": {"test_system": "MCF7", "assay": "Cytotoxicity against human MCF7 cells incubated for 24 hrs measured after 5 days in presence of 0.2 U papain", "format": "functional, cell-based", "outline": "as §1"}, "Bos taurus": {"species": "Bos taurus", "assay": "Activity of bovine trypsin assessed as enzyme specific activity for compound hydrolysis", "outline": "as §3"}, "MIA PaCa-2 [16]": {"test_system": "MIA PaCa-2", "assay": "Cytotoxicity against human MIAPaCa2 cells incubated for 24 hrs measured after 5 days in presence of 0.2 U plasmin", "format": "functional, cell-based", "outline": "as §1"}, "Homo sapiens": {"species": "Homo sapiens", "assay": "Selectivity ratio of Kcat of human plasmin to Kcat of human cathepsin B", "outline": "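Michaelis–Menten kinetics with human enzymes and substrate at 10–400 µM, 37 °C. Plasmin: 0.2 U in PBS pH 7.4 for 4 min. Cathepsin B: 0.08 U in PBS with 10 mM N-acetylcysteine, pH 6.5, for 20 min. Quenched with ethanol, held at −20 °C ≥2 h, centrifuged. Dox release read by RP-HPLC at 480 nm. Rates (µM/min) fit by non-linear least squares; triplicate.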"}, "MIA PaCa-2 [17]": {"test_system": "MIA PaCa-2", "assay": "Cytotoxicity against human MIAPaCa2 cells incubated for 24 hrs measured after 5 days", "format": "functional, cell-based", "outline": "as §1"}, "MCF7 [18]": {"test_system": "MCF7", "assay": "Drug uptake in human MCF7 cells increase in compound uptake-induced anthracycline fluorescence in absence of plasmin at 0.5 uM up to 5 hrs by flow cytometry relative to untreated control", "format": "ADME, cell-based", "conditions": "mcf7, 5 h", "outline": "as §2"}, "[19]": {"assay": "Cytotoxicity against human L3.6PL cells incubated for 24 hrs measured after 5 day", "format": "functional, cell-based", "outline": "as §1"}},
  "data": [
    {"smiles": "COc1cccc2c1C(=O)c1c(O)c3c(c(O)c1C2=O)C[C@@](O)(C(=O)CO)C[C@@H]3O[C@H]1C[C@H]2[C@H](OCN2C(=O)OCc2ccc(NC(=O)[C@H](CCCCN)NC(=O)[C@H](Cc3ccccc3)NC(=O)[C@@H](C)NC(=O)CNC(C)=O)cc2)[C@H](C)O1.O=P(O)(O)O", "values": [
      {"measurement": "IC50", "setting": "MCF7 [1]", "result": 0.251, "unit": "µM"},
      {"measurement": "IC50", "setting": "MCF7 [2]", "result": 0.2, "unit": "µM"},
      {"measurement": "Stability", "setting": "[3]", "result": "Stable"},
      {"measurement": "IC50", "setting": "MCF7 [4]", "result": 0.0269, "unit": "µM"},
      {"measurement": "IC50", "setting": "MIA PaCa-2 [5]", "result": 0.0692, "unit": "µM"},
      {"measurement": "fold change (FC)", "setting": "MIA PaCa-2 [6]", "result": 2},
      {"measurement": "IC50", "setting": "MIA PaCa-2 [7]", "result": 0.282, "unit": "µM"},
      {"measurement": "fold change (FC)", "setting": "MCF7 [8]", "result": 7},
      {"measurement": "fold change (FC)", "setting": "MIA PaCa-2 [9]", "result": 7},
      {"measurement": "Drug metabolism", "setting": "[10]", "result": "Active"},
      {"measurement": "Activity", "setting": "[11]", "result": 1040, "unit": "U/mg"},
      {"measurement": "Activity", "setting": "[12]", "result": 4.59, "unit": "×10³ /M/s"},
      {"measurement": "IC50", "setting": "MIA PaCa-2 [13]", "result": 0.158, "unit": "µM"},
      {"measurement": "Activity", "setting": "Papain (Carica papaya)", "result": 890, "unit": "U/mg"},
      {"measurement": "IC50", "setting": "BXPC-3", "result": 0.0398, "unit": "µM"},
      {"measurement": "IC50", "setting": "MCF7 [14]", "result": 0.295, "unit": "µM"},
      {"measurement": "IC50", "setting": "MCF7 [15]", "result": 0.0603, "unit": "µM"},
      {"measurement": "Activity", "setting": "Bos taurus", "result": 4340, "unit": "U/mg"},
      {"measurement": "IC50", "setting": "MIA PaCa-2 [16]", "result": 0.0234, "unit": "µM"},
      {"measurement": "Ratio", "setting": "Homo sapiens", "result": 5},
      {"measurement": "IC50", "setting": "MIA PaCa-2 [17]", "result": 0.251, "unit": "µM"},
      {"measurement": "fold change (FC)", "setting": "MCF7 [18]", "result": 2},
      {"measurement": "IC50", "setting": "[19]", "result": 0.316, "unit": "µM"}
    ]}
  ]
}
